Assay results taken from ChEMBL document CHEMBL1138465, “N-aryl-oxazolidin-2-imine muscle selective androgen receptor modulators enhance potency through pharmacophore reorientation” (J Med Chem, 2009).
Converted amounts (≈) assume the structure as drawn.

How the values were obtained:
Androgen receptor [1] = molecular target: T1, Androgen receptor (Homo sapiens, UniProt P10275); assay: Displacement of [3H[DHT from androgen receptor endogenously expressed in human MDA-MB-453 cells; type: cell-based
T1 sequence (P10275 whole entry): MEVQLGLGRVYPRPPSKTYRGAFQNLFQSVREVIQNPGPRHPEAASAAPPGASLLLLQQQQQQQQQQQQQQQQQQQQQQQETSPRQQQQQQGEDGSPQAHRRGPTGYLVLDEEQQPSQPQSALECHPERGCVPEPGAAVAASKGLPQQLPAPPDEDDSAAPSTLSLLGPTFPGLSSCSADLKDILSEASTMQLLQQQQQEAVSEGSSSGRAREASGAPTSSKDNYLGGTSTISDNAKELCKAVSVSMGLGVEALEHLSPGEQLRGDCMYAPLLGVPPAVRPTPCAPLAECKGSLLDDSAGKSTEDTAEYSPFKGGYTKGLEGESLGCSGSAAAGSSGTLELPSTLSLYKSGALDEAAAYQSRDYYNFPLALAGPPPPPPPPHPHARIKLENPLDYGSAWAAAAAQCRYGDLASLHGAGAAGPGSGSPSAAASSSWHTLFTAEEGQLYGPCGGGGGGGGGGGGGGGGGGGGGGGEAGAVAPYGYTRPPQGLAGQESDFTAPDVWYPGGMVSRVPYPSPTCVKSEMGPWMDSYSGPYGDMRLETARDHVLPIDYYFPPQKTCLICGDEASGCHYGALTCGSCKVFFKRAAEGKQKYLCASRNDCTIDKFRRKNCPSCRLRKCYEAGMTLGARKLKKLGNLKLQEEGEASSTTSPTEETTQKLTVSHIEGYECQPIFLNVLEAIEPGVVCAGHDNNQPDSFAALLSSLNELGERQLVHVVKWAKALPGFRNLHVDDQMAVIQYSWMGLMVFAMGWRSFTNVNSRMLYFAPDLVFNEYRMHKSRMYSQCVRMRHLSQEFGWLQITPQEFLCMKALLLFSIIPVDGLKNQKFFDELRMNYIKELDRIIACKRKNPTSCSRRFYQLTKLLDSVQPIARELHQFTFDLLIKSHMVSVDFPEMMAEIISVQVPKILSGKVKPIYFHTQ

Androgen receptor [2] = molecular target: T2, Androgen receptor (Rattus norvegicus, UniProt P15207); assay: […] at rat AR expressed in mouse skeletal muscle C2C12 cells assessed as transcriptional activation after 24 hrs by androgen-specific response element driven luciferase reporter gene assay; type: functional, cell-based
T2 sequence (P15207 whole entry): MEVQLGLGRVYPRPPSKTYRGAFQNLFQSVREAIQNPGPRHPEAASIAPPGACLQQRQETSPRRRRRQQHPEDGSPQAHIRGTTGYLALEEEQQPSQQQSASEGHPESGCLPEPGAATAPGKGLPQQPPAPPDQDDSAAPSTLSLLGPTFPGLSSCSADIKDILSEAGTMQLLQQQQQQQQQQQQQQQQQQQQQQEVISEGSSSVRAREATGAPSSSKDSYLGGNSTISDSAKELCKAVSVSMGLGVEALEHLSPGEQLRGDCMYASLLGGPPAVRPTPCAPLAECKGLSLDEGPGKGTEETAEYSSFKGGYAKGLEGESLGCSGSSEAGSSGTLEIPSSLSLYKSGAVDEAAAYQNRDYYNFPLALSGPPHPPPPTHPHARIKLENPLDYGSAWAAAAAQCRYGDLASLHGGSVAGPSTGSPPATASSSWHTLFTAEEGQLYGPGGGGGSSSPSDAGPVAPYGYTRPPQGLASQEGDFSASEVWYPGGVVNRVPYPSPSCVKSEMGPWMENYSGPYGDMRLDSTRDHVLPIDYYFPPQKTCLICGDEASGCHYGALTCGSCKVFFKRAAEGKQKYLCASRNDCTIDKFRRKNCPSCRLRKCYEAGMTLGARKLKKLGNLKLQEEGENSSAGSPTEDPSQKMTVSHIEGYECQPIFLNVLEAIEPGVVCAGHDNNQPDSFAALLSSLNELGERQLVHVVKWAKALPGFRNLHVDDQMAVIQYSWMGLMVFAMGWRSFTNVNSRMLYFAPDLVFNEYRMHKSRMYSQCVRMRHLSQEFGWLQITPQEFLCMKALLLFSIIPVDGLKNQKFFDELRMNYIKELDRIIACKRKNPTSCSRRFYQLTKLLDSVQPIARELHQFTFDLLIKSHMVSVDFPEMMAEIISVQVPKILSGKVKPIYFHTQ

Androgen receptor [3] = molecular target: T2, Androgen receptor; assay: Agonist activity at rat androgen receptor expressed in mouse skeletal muscle C2C12 cells assessed as transcriptional activation after 24 hrs by androgen-specific response element driven luciferase reporter gene assay; type: functional, cell-based
[4] = Aqueous solubility of the compound; type: physicochemical
[5] = AUC in rat at 5 mg/kg, po; type: ADME, organism-based; design: dose 5 mg/kg, route oral; conditions: plasma
Rattus norvegicus [6] = assay: Anabolic activity in castrated male Harlan Sprague-Dawley rat assessed as intact growth of Levator ani muscle at 0.00001 mg/kg, po after 14 days; type: functional; conditions: dose 1e-05 mg/kg
Rattus norvegicus [7] = assay: Anabolic activity in castrated male Harlan Sprague-Dawley rat assessed as intact growth of Levator ani muscle at 0.0001 mg/kg, po after 14 days; type: functional
Rattus norvegicus [8] = assay: Anabolic activity in castrated male Harlan Sprague-Dawley rat assessed as intact growth of Levator ani muscle at 0.001 mg/kg, po after 14 days; type: functional
Rattus norvegicus [9] = assay: Anabolic activity in castrated male Harlan Sprague-Dawley rat assessed as intact growth of Levator ani muscle at 0.01 mg/kg, po after 14 days; type: functional
Rattus norvegicus [10] = assay: Anabolic activity in castrated male Harlan Sprague-Dawley rat assessed as intact growth of Levator ani muscle at 0.03 mg/kg, po after 14 days; type: functional
Rattus norvegicus [11] = assay: Anabolic activity in castrated male Harlan Sprague-Dawley rat assessed as intact growth of Levator ani muscle at 0.1 mg/kg, po after 14 days; type: functional
Rattus norvegicus [12] = assay: Anabolic activity in castrated male Harlan Sprague-Dawley rat assessed as intact growth of Levator ani muscle at 0.3 mg/kg, po after 14 days; type: functional
Rattus norvegicus [13] = assay: Anabolic activity in po dosed castrated male Harlan Sprague-Dawley rat assessed as intact growth of Levator ani muscle after 14 days; type: functional; conditions: 336 h
Rattus norvegicus [14] = assay: Anabolic activity in castrated male Harlan Sprague-Dawley rat assessed as intact growth of prostate at 0.00001 mg/kg, po after 14 days; type: functional, Prostate gland; conditions: dose 1e-05 mg/kg
Rattus norvegicus [15] = assay: Anabolic activity in castrated male Harlan Sprague-Dawley rat assessed as intact growth of prostate at 0.0001 mg/kg, po after 14 days; type: functional, Prostate gland
Rattus norvegicus [16] = assay: Anabolic activity in castrated male Harlan Sprague-Dawley rat assessed as intact growth of prostate at 0.001 mg/kg, po after 14 days; type: functional, Prostate gland
Rattus norvegicus [17] = assay: Anabolic activity in castrated male Harlan Sprague-Dawley rat assessed as intact growth of prostate at 0.01 mg/kg, po after 14 days; type: functional, Prostate gland
Rattus norvegicus [18] = assay: Anabolic activity in castrated male Harlan Sprague-Dawley rat assessed as intact growth of prostate at 0.03 mg/kg, po after 14 days; type: functional, Prostate gland
Rattus norvegicus [19] = assay: Anabolic activity in castrated male Harlan Sprague-Dawley rat assessed as intact growth of prostate at 0.1 mg/kg, po after 14 days; type: functional, Prostate gland
Rattus norvegicus [20] = assay: Anabolic activity in castrated male Harlan Sprague-Dawley rat assessed as intact growth of prostate at 0.3 mg/kg, po after 14 days; type: functional, Prostate gland
Rattus norvegicus [21] = assay: Anabolic activity in po dosed castrated male Harlan Sprague-Dawley rat assessed as intact growth of prostate after 14 days; type: functional; conditions: Prostate gland, 336 h
[22] = Chemical stability in 0.1N HCl assessed as drug remaining after 24 hrs; type: physicochemical; conditions: read-out: Stability
Method in brief: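 Compound held in solution in 0.1 N HCl at 37 °C for 24 h, used as a model of gut pH; the percentage of intact compound remaining at 24 h was the read-out.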

Rattus norvegicus [23] = assay: Anabolic activity in sc dosed castrated male Harlan Sprague-Dawley rat assessed as intact growth of Levator ani muscle after 14 days; type: functional; conditions: 336 h
Rattus norvegicus [24] = assay: Anabolic activity in sc dosed castrated male Harlan Sprague-Dawley rat assessed as intact growth of prostate after 14 days; type: functional; conditions: Prostate gland, 336 h
Androgen receptor [25] = molecular target: T2, Androgen receptor; assay: Intrinsic activity at rat androgen receptor expressed in mouse skeletal muscle C2C12 cells assessed as transcriptional activation after 24 hrs by androgen-specific response element driven luciferase reporter gene assay relative to control; type: cell-based

SMILES | Ki (Androgen receptor [1]) | EC50 (Androgen receptor [3]) | also measured
Cc1c(/N=C2\NC[C@@H]3[C@H](O)CCN23)ccc(C#N)c1Cl | 10 nM |  | EC50 (Androgen receptor [2]): 1800 nM
Cc1c(/N=C2\OC(C(C)C)[C@@H]3[C@H](O)CCN23)ccc(C#N)c1Cl (single isomer, unassigned) | 0.7 nM | 3.7 nM | 
Cc1c(N2C(NC#N)N3CC[C@H](O)[C@H]3[C@@H]2C)ccc(C#N)c1Cl (stereo partly specified) | 17 nM | 1110 nM | 
Cc1c(N2C(=O)[C@@H]3[C@H](O)CCN3C2=O)ccc(C#N)c1Cl |  |  | solubility [4]: 19 µg/mL (≈ 62.1 µM)
Cc1c(N2C[C@@H]3[C@H](O)CCN3C2=O)ccc(C#N)c1Cl | 6 nM | 6.4 nM | 
Cc1c(/N=C2\O[C@@H](C(F)(F)F)[C@@H]3[C@@H](O)CCN23)ccc(C#N)c1Cl | 0.3 nM | 0.2 nM | AUC [5]: 5.8 µM·h; Activity (Rattus norvegicus [6]): 21%; Activity (Rattus norvegicus [7]): 25%; Activity (Rattus norvegicus [8]): 59%; Activity (Rattus norvegicus [9]): 109.3%; Activity (Rattus norvegicus [10]): 103.5%; Activity (Rattus norvegicus [11]): 100.5%; Activity (Rattus norvegicus [12]): 103.9%; ED50 (Rattus norvegicus [13]): 0.0009 mg/kg; Activity (Rattus norvegicus [14]): 2.6%; Activity (Rattus norvegicus [15]): 3.6%; Activity (Rattus norvegicus [16]): 9.5%; Activity (Rattus norvegicus [17]): 38.8%; Activity (Rattus norvegicus [18]): 72.9%; Activity (Rattus norvegicus [19]): 103%; Activity (Rattus norvegicus [20]): 104.5%; ED50 (Rattus norvegicus [21]): 0.0143 mg/kg; remaining at 24 h [22]: 0.41%; ED50 (Rattus norvegicus [23]): 0.21 mg/kg; ED50 (Rattus norvegicus [24]): 0.42 mg/kg
Cc1c(/N=C2\O[C@H](C(F)(F)F)[C@@H]3[C@@H](O)CCN23)ccc(C#N)c1Cl | 0.2 nM | 19 nM | 
Cc1c(/N=C2\O[C@@H](C(F)(F)F)[C@@H]3[C@H](O)CCN23)ccc(C#N)c1Cl | 0.3 nM | 1.4 nM | 
Cc1c(/N=C2\O[C@H](C(F)(F)F)[C@@H]3[C@H](O)CCN23)ccc(C#N)c1Cl | 2.3 nM | 1.1 nM | 
CC[C@H]1[C@@H]2[C@@H](O)CCN2C(=O)N1c1ccc(C#N)c(Cl)c1C |  | 1.8 nM | 
Cc1c(/N=C2\N(C)C[C@@H]3[C@H](O)CCN23)ccc(C#N)c1Cl | 1.9 nM | 44 nM | 
Cc1c(/N=C2\OC[C@@H]3[C@@H](O)CCN23)ccc(C#N)c1Cl | 0.3 nM | 14 nM | 
Cc1c(/N=C2\OC[C@@H]3[C@H](O)CCN23)ccc(C#N)c1Cl | 0.8 nM | 4.8 nM | 
Cc1c(/N=C2\N(C(N)=O)C[C@@H]3[C@H](O)CCN23)ccc(C#N)c1Cl | 19 nM |  | EC50 (Androgen receptor [25]): Active
